Where “and” joins values, the source holds several entries; their conditions need not be identical. Identical values can stand only once.
Test system: U2OS
Test: Multiplex assay against U2OS
Format: toxicity, cell-based
Details: human
Summary of the method: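 Live cells carried four stains from seeding: Hoechst33342, BioTracker Green Microtubule Cytoskeleton Dye, MitoTracker Red and Annexin V Alexa Fluor 680. They were imaged on a CQ1 microscope at 37°C and 5% CO2 after compound addition. Using CellPathfinder machine-learning gating, cells were split into Hoechst high-intensity objects or normal cells, normal cells into healthy, pyknosed or fragmented nuclei, and pyknosed cells into mitotic or apoptotic; tubulin, mitochondrial-mass and membrane-permeability phenotypes are per cents of healthy-nucleus cells.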

[1] = 12 h, 1 µM, compound concentration 1 uM
[2] = 12 h, 10 µM, compound concentration 10 uM
[3] = 24 h, 1 µM, compound concentration 1 uM
[4] = 24 h, 10 µM, compound concentration 10 uM
[5] = 48 h, 1 µM, compound concentration 1 uM
[6] = 48 h, 10 µM, compound concentration 10 uM

## CC(=O)NCC(=O)N1[C@@H]2CC[C@H]1c1ccc(Nc3ncc(C(F)(F)F)c(NC4CCC4)n3)cc12 [PF-03814735]
[1]
  Population Apoptotic (%): 43.59% and 56.25%
  Population Fragmented Nuclei (%): 3.86% and 3.61%
  Population Healthy Nuclei (%): 82.46% and 86.75%
  Population Hoechst High Intensity Objects (%): 0%
  Population Membrane Permeable-Phenotype (%): 2.55% and 3.47%
  Population Mitochondria Different-Phenotype (%): 0% and 6.25%
  Population Mitotic Cells (%): 56.41% and 43.75%
  Population Normal (%): 100%
  Population Pyknosed Nuclei (%): 13.68% and 9.64%
  Population Tubulin-Different-Phenotype (%): 2.55% and 1.39%
  Total Cell Count: 285 and 166
[2]
  Population Apoptotic (%): 36.84% and 50%
  Population Fragmented Nuclei (%): 4.71% and 6.5%
  Population Healthy Nuclei (%): 58.45% and 47.97%
  Population Hoechst High Intensity Objects (%): 0.28% and 0%
  Population Membrane Permeable-Phenotype (%): 5.69% and 15.25%
  Population Mitotic Cells (%): 63.16% and 50%
  Population Normal (%): 99.72% and 100%
  Population Pyknosed Nuclei (%): 36.84% and 45.53%
  Population Tubulin-Different-Phenotype (%): 7.58% and 8.47%
  Total Cell Count: 362 and 123
[3]
  Population Apoptotic (%): 52.86% and 55.56%
  Population Fragmented Nuclei (%): 3.18% and 2.94%
  Population Healthy Nuclei (%): 72.08% and 75.88%
  Population Hoechst High Intensity Objects (%): 0.35% and 0%
  Population Membrane Permeable-Phenotype (%): 1.96% and 5.43%
  Population Mitochondria Different-Phenotype (%): 0% and 7.75%
  Population Mitotic Cells (%): 47.14% and 44.44%
  Population Normal (%): 99.65% and 100%
  Population Pyknosed Nuclei (%): 24.73% and 21.18%
  Population Tubulin-Different-Phenotype (%): 0.49% and 3.88%
  Total Cell Count: 284 and 170
[4]
  Population Apoptotic (%): 67.23% and 80%
  Population Fragmented Nuclei (%): 5.92% and 4.1%
  Population Healthy Nuclei (%): 27.04% and 26.23%
  Population Hoechst High Intensity Objects (%): 0% and 0.81%
  Population Membrane Permeable-Phenotype (%): 10.42% and 12.5%
  Population Mitotic Cells (%): 32.77% and 20%
  Population Normal (%): 100% and 99.19%
  Population Pyknosed Nuclei (%): 67.04% and 69.67%
  Total Cell Count: 355 and 123
[5]
  Population Apoptotic (%): 69.39% and 73.33%
  Population Fragmented Nuclei (%): 2.78% and 6.88%
  Population Healthy Nuclei (%): 63.19% and 55.62%
  Population Hoechst High Intensity Objects (%): 0.69% and 0%
  Population Membrane Permeable-Phenotype (%): 3.85% and 7.87%
  Population Mitochondria Different-Phenotype (%): 0% and 15.73%
  Population Mitotic Cells (%): 30.61% and 26.67%
  Population Normal (%): 99.31% and 100%
  Population Pyknosed Nuclei (%): 34.03% and 37.5%
  Population Tubulin-Different-Phenotype (%): 6.04% and 10.11%
  Total Cell Count: 290 and 160
[6]
  Population Apoptotic (%): 78.97% and 93.41%
  Population Fragmented Nuclei (%): 6.71% and 1.74%
  Population Healthy Nuclei (%): 14.29% and 19.13%
  Population Hoechst High Intensity Objects (%): 0%
  Population Membrane Permeable-Phenotype (%): 18.37% and 31.82%
  Population Mitochondria Different-Phenotype (%): 14.29% and 4.55%
  Population Normal (%): 100%
  Population Pyknosed Nuclei (%): 79.01% and 79.13%
  Total Cell Count: 343 and 115

## CN1CCN(c2nc3cc(C(F)(F)F)ccc3n3cccc23)CC1.O=C(O)/C=C\C(=O)O.O=C(O)/C=C\C(=O)O
[1]
  Population Apoptotic (%): 77% and 100%
  Population Fragmented Nuclei (%): 17% and 18%
  Population Healthy Nuclei (%): 75% and 73%
  Population Hoechst High Intensity Objects (%): 1% and 0%
  Population Membrane Permeable-Phenotype (%): 4% and 8%
  Population Mitochondria Different-Phenotype (%): 0% and 2%
  Population Mitotic Cells (%): 22% and 0%
  Population Normal (%): 98% and 99%
  Population Pyknosed Nuclei (%): 6% and 8%
  Population Tubulin-Different-Phenotype (%): 1% and 3%
  Total Cell Count: 266 and 111
[2]
  Population Apoptotic (%): 66% and 88%
  Population Fragmented Nuclei (%): 31% and 25%
  Population Healthy Nuclei (%): 53% and 68%
  Population Hoechst High Intensity Objects (%): 1% and 2%
  Population Membrane Permeable-Phenotype (%): 18% and 13%
  Population Mitochondria Different-Phenotype (%): 45% and 41%
  Population Mitotic Cells (%): 33% and 11%
  Population Normal (%): 98% and 97%
  Population Pyknosed Nuclei (%): 15% and 6%
  Population Tubulin-Different-Phenotype (%): 19% and 21%
  Total Cell Count: 218 and 135
[3]
  Population Apoptotic (%): 85% and 92%
  Population Fragmented Nuclei (%): 17% and 13%
  Population Healthy Nuclei (%): 73% and 77%
  Population Hoechst High Intensity Objects (%): 2% and 0%
  Population Membrane Permeable-Phenotype (%): 5% and 8%
  Population Mitochondria Different-Phenotype (%): 1% and 4%
  Population Mitotic Cells (%): 14% and 7%
  Population Normal (%): 97% and 99%
  Population Pyknosed Nuclei (%): 9%
  Population Tubulin-Different-Phenotype (%): 3% and 4%
  Total Cell Count: 300 and 136
[4]
  Population Apoptotic (%): 76% and 78%
  Population Fragmented Nuclei (%): 31% and 19%
  Population Healthy Nuclei (%): 57% and 71%
  Population Hoechst High Intensity Objects (%): 3%
  Population Membrane Permeable-Phenotype (%): 16% and 17%
  Population Mitochondria Different-Phenotype (%): 41% and 36%
  Population Mitotic Cells (%): 24% and 21%
  Population Normal (%): 96%
  Population Pyknosed Nuclei (%): 10% and 9%
  Population Tubulin-Different-Phenotype (%): 14% and 16%
  Total Cell Count: 244 and 156
[5]
  Population Apoptotic (%): 87% and 85%
  Population Fragmented Nuclei (%): 14% and 17%
  Population Healthy Nuclei (%): 77% and 75%
  Population Hoechst High Intensity Objects (%): 2% and 1%
  Population Membrane Permeable-Phenotype (%): 4% and 6%
  Population Mitochondria Different-Phenotype (%): 0% and 5%
  Population Mitotic Cells (%): 12% and 14%
  Population Normal (%): 97% and 98%
  Population Pyknosed Nuclei (%): 7%
  Population Tubulin-Different-Phenotype (%): 2% and 3%
  Total Cell Count: 447 and 187
[6]
  Population Apoptotic (%): 78% and 81%
  Population Fragmented Nuclei (%): 31% and 21%
  Population Healthy Nuclei (%): 52% and 67%
  Population Hoechst High Intensity Objects (%): 4% and 3%
  Population Membrane Permeable-Phenotype (%): 16% and 10%
  Population Mitochondria Different-Phenotype (%): 17% and 16%
  Population Mitotic Cells (%): 21% and 18%
  Population Normal (%): 95% and 96%
  Population Pyknosed Nuclei (%): 16% and 11%
  Population Tubulin-Different-Phenotype (%): 12% and 9%
  Total Cell Count: 299 and 202

From ChEMBL document CHEMBL5724801, “EUbOPEN Chemogenomics Library - Multiplex” (2024)
